Experiments:
[1] = molecular target: T1, B2 bradykinin receptor (Cavia porcellus, UniProt O70526); assay: Concentration required to inhibit specific binding of [3H]BK at 0.06 nM to Bradykinin receptor B2 in guinea pig ileum membrane preparations by 50%.; format: cell membranes
T1 sequence (O70526 whole entry): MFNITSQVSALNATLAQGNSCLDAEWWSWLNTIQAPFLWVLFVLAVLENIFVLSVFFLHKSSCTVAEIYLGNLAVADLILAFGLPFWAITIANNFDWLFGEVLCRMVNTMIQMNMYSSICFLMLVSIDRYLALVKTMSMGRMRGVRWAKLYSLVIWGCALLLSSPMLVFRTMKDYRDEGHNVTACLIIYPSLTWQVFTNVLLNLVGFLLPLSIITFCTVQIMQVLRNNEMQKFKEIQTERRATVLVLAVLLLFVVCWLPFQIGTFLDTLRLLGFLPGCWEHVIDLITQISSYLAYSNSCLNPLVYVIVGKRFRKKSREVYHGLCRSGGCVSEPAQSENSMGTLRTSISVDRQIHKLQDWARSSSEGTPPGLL
Outline: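 Guinea pig ileal membranes (100000g pellet, pH 6.8 TES buffer with phenanthroline, bacitracin, DTT, captopril, 0.1% BSA), 0.2 mg protein/mL, incubated with 0.06 nM [3H]BK and compounds 60 min at room temperature; final DMSO below 3%. Filtration on glass fiber filters, scintillation counting; nonspecific binding with 1 µM BK. Three experiments in duplicate.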

[2] = molecular target: T2, B2 bradykinin receptor (Homo sapiens, UniProt P30411); assay: Concentration required to inhibit specific binding of [3H]BK at 1.2 nM to A-431 cells (human epidermoid carcinoma) which express Bradykinin receptor B2 by 50%.; format: cell-based
T2 sequence (P30411 whole entry): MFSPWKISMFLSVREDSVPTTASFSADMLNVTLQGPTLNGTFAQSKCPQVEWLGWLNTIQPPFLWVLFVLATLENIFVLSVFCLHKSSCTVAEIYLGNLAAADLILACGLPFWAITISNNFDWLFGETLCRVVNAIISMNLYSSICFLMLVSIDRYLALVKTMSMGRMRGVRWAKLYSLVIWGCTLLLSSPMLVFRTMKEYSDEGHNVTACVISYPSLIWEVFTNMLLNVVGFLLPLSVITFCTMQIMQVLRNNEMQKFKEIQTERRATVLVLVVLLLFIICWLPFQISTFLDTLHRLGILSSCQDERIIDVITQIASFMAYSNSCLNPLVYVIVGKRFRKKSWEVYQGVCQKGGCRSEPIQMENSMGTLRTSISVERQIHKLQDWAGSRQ

[3] = tested on: Cavia porcellus; assay: Compound tested in vivo for inhibition of Bradykinin induced Bronchoconstriction in anaesthetized guinea pig.(P<0.01); % Inhibition at 1 mg/kg. p.o.; format: functional; settings: route oral
Outline: (§1)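 Male Hartley guinea pigs (470-750 g), fasted overnight, anesthetized with pentobarbital 30 mg/kg ip, cannulated (trachea, jugular vein, esophagus), ventilated 10 mL/kg at 60 breaths/min; alcuronium 0.5 mg/kg iv, propranolol 10 mg/kg sc. BK 5 µg/kg iv; peak rise in insufflation pressure (modified Konzett-Rössler).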

[4] = tested on: Cavia porcellus; assay: Compound tested in vivo for inhibition of Bradykinin induced Bronchoconstriction in anaesthetized guinea pig.(P<0.001);% Inhibition at 3.2 mg/Kg p,o.; format: functional; outline: as §1
[5] = tested on: Cavia porcellus; assay: Compound tested in vivo for inhibition of Bradykinin induced Bronchoconstriction in anaesthetized guinea pig.(P<0.001); % Inhibition at 3.2 mg/Kg p,o.; format: functional; outline: as §1
[6] = tested on: Cavia porcellus; assay: Compound tested in vivo for inhibition of Bradykinin induced Bronchoconstriction in anaesthetized guinea pig.(P<0.01); % Inhibition at 1 mg/Kg p,o.; format: functional; outline: as §1
[7] = tested on: Cavia porcellus; assay: Compound tested in vivo for inhibition of Bradykinin induced Bronchoconstriction in anaesthetized guinea pig.(P<0.001); % Inhibition at 1 mg/Kg p,o.; format: functional; outline: as §1
[8] = tested on: Cavia porcellus; assay: Compound tested in vivo for inhibition of Bradykinin induced Bronchoconstriction in anaesthetized guinea pig.(P<0.05); % Inhibition at 1 mg/Kg p,o.; format: functional; outline: as §1
[9] = tested on: Cavia porcellus; assay: Compound tested in vivo for inhibition of Bradykinin induced Bronchoconstriction in anaesthetized guinea pig.(P<0.01); % Inhibition at 3.2 mg/Kg p,o.; format: functional; outline: as §1
[10] = tested on: Cavia porcellus; assay: Compound tested in vivo for inhibition of Bradykinin induced Bronchoconstriction in anaesthetized guinea pig.(P<0.01); % Inhibition at 3.2 mg/kg p.o.; format: functional; settings: route oral; outline: as §1
[11] = tested on: Cavia porcellus; assay: Compound tested in vivo for inhibition of Bradykinin induced Bronchoconstriction in anaesthetized guinea pig.(P<0.05); % Inhibition at 3.2 mg/Kg p,o.; format: functional; settings: in the assay text read “0.32 mg/Kg” for “3.2 mg/Kg”; outline: as §1
[12] = tested on: Cavia porcellus; assay: Compound tested in vivo for inhibition of Bradykinin induced Bronchoconstriction in anaesthetized guinea pig; % Inhibition at 1 mg/Kg p,o.; format: functional; outline: as §1
[13] = tested on: Cavia porcellus; assay: Compound tested in vivo for inhibition of Bradykinin induced Bronchoconstriction in anaesthetized guinea pig; % Inhibition at 3.2 mg/Kg p,o.; format: functional; outline: as §1

Row | IC50 [1] | IC50 [2] | SMILES | Inhibition [6] | further results
1 | 4.2 nM | 510 nM | Cc1nc2c(OCc3c(Cl)ccc(N(C)C(=O)CNC(=O)COc4ccccc4)c3Cl)cccn2c1Br | – | –
2 | 63 nM | 5200 nM | Cc1nc2c(OCc3c(Cl)ccc(N(C)C(=O)CNC(=O)Nc4cccc(C(=O)O)c4)c3Cl)cccn2c1Br | – | –
3 | 8.9 nM | 480 nM | Cc1nc2c(OCc3c(Cl)ccc(N(C)C(=O)CNC(=O)CCCc4ccccc4)c3Cl)cccn2c1Br | – | –
4 | 1.4 nM | 350 nM | Cc1nc2c(OCc3c(Cl)ccc(N(C)C(=O)CNC(=O)CCc4ccccc4)c3Cl)cccn2c1Br | – | –
5 | 2.7 nM | 75 nM | COCC(=O)Nc1cccc(NC(=O)NCC(=O)N(C)c2ccc(Cl)c(COc3cccn4c(Br)c(C)nc34)c2Cl)c1 | – | –
6 | 340 nM | 510 nM | Cc1nc2c(OCc3c(Cl)ccc(N(C)C(=O)CNC(=O)NC(=O)c4ccccc4)c3Cl)cccn2c1Br | – | –
7 | 15 nM | > 1000 nM | Cc1nc2c(OCc3c(Cl)ccc(N(C)C(=O)CNC(=O)Nc4cccc(N)c4)c3Cl)cccn2c1Br | – | –
8 | – | 610 nM | CCCC(=O)NCC(=O)N(C)c1ccc(Cl)c(COc2cccn3c(Br)c(C)nc23)c1Cl | – | inhibition in vivo at 1 mg/kg [3]: 52.7%
9 | – | 830 nM | Cc1nc2c(OCc3c(Cl)ccc(N(C)C(=O)CNC(=O)CN(C)C)c3Cl)cccn2c1Br | – | Inhibition [4]: 92.8%; inhibition in vivo at 1 mg/kg [3]: 72.4%
10 | – | 3000 nM | CCNC(=O)NCC(=O)N(C)c1ccc(Cl)c(COc2cccn3c(Br)c(C)nc23)c1Cl | – | Inhibition [5]: 78.1%; inhibition in vivo at 1 mg/kg [3]: 57.2%
11 | 83 nM | 150 nM | Cc1ccccc1NC(=O)NCC(=O)N(C)c1ccc(Cl)c(COc2cccn3c(Br)c(C)nc23)c1Cl | – | –
12 | 5.6 nM | 240 nM | CCCCCC(=O)NCC(=O)N(C)c1ccc(Cl)c(COc2cccn3c(Br)c(C)nc23)c1Cl | – | –
13 | 2.2 nM | 150 nM | CCOC(=O)c1cccc(NC(=O)NCC(=O)N(C)c2ccc(Cl)c(COc3cccn4c(Br)c(C)nc34)c2Cl)c1 | – | –
14 | 3.9 nM | 4.8 nM | Cc1nc2c(OCc3c(Cl)ccc(N(C)C(=O)CNC(=O)/C=C/c4ccc(NS(C)(=O)=O)cc4)c3Cl)cccn2c1Br | – | –
15 | 1.1 nM | 16 nM | CC(=O)N(C)c1ccc(/C=C/C(=O)NCC(=O)N(C)c2ccc(Cl)c(COc3cccn4c(Br)c(C)nc34)c2Cl)cc1.Cl | 84.3% | –
16 | 0.5 nM | 1.5 nM | CNC(=O)c1ccc(/C=C/C(=O)NCC(=O)N(C)c2ccc(Cl)c(COc3cccn4c(Br)c(C)nc34)c2Cl)cc1.Cl | – | Inhibition [7]: 53.2%
17 | 0.44 nM | 3.7 nM | Cc1nc2c(OCc3c(Cl)ccc(N(C)C(=O)CNC(=O)/C=C/c4ccc(C(=O)N(C)C)nc4)c3Cl)cccn2c1Br.Cl.Cl | 92.4% | –
18 | 0.59 nM | 4.1 nM | Cc1nc2c(OCc3c(Cl)ccc(N(C)C(=O)CNC(=O)/C=C/c4ccc(N5CCCC5=O)cc4)c3Cl)cccn2c1Br.Cl | 82% | –
19 | 0.38 nM | 2.4 nM | CC(=O)Nc1ccc(/C=C/C(=O)NCC(=O)N(C)c2ccc(Cl)c(COc3cccn4c(Br)c(C)nc34)c2Cl)cn1.Cl.Cl | – | Inhibition [8]: 76.4%

Row | IC50 [1] | IC50 [2] | SMILES | Inhibition [6] | further results
20 | 12 nM | 260 nM | Cc1ccc(NC(=O)NCC(=O)N(C)c2ccc(Cl)c(COc3cccn4c(Br)c(C)nc34)c2Cl)cc1.Cl | – | Inhibition [9]: 35%
21 | 2.3 nM | 200 nM | COc1cccc(NC(=O)NCC(=O)N(C)c2ccc(Cl)c(COc3cccn4c(Br)c(C)nc34)c2Cl)c1.Cl | 0% | –
22 | 2.7 nM | 140 nM | Cc1cccc(NC(=O)NCC(=O)N(C)c2ccc(Cl)c(COc3cccn4c(Br)c(C)nc34)c2Cl)c1 | – | inhibition in vivo at 3.2 mg/kg [10]: 27.4%
23 | 0.79 nM | 20 nM | COCCNC(=O)c1cccc(NC(=O)NCC(=O)N(C)c2ccc(Cl)c(COc3cccn4c(Br)c(C)nc34)c2Cl)c1.Cl | 16.1% | –
24 | 0.78 nM | 120 nM | Cc1nc2c(OCc3c(Cl)ccc(N(C)C(=O)CNC(=O)/C=C\c4ccccc4)c3Cl)cccn2c1Br | – | inhibition in vivo at 1 mg/kg [3]: 0%
25 | 0.66 nM | 1.4 nM | Cc1nc2c(OCc3c(Cl)ccc(N(C)C(=O)CNC(=O)/C=C/c4ccc(C(=O)N(C)C)cc4)c3Cl)cccn2c1Br.Cl | 86.7% | Inhibition [11]: 74.8%
26 | 0.79 nM | 61 nM | CC(=O)c1cccc(NC(=O)NCC(=O)N(C)c2ccc(Cl)c(COc3cccn4c(Br)c(C)nc34)c2Cl)c1.Cl | 24.9% | –
27 | 0.55 nM | 1.6 nM | CC(=O)Nc1ccc(/C=C/C(=O)NCC(=O)N(C)c2ccc(Cl)c(COc3cccn4c(Br)c(C)nc34)c2Cl)cc1.Cl | – | Inhibition [12]: 20.7%
28 | 0.76 nM | 20 nM | Cc1nc2c(OCc3c(Cl)ccc(N(C)C(=O)CNC(=O)Nc4cccc(C(=O)N(C)C)c4)c3Cl)cccn2c1Br.Cl | 23.2% | –
29 | 5.3 nM | 670 nM | Cc1nc2c(OCc3c(Cl)ccc(N(C)C(=O)CNC(=O)Cc4ccccc4)c3Cl)cccn2c1Br.Cl | – | Inhibition [13]: 19.8%
30 | 11 nM | 570 nM | Cc1nc2c(OCc3c(Cl)ccc(N(C)C(=O)CNC(=O)NCc4ccccc4)c3Cl)cccn2c1Br.Cl | – | Inhibition [13]: 24.1%
31 | 4.2 nM | 180 nM | Cc1nc2c(OCc3c(Cl)ccc(N(C)C(=O)CNC(=O)Nc4cccc([N+](=O)[O-])c4)c3Cl)cccn2c1Br | – | inhibition in vivo at 1 mg/kg [3]: 13.6%
32 | 0.36 nM | 9.1 nM | CNC(=O)c1ccc(/C=C/C(=O)NCC(=O)N(C)c2ccc(Cl)c(COc3cccn4c(Br)c(C)nc34)c2Cl)cn1.Cl.Cl | 89.4% | –
33 | 0.89 nM | 2.6 nM | CNC(=O)Nc1ccc(/C=C/C(=O)NCC(=O)N(C)c2ccc(Cl)c(COc3cccn4c(Br)c(C)nc34)c2Cl)cc1.Cl | 18.8% | –
34 | 1.4 nM | 190 nM | Cc1nc2c(OCc3c(Cl)ccc(N(C)C(=O)CNC(=O)Nc4cccc(C#N)c4)c3Cl)cccn2c1Br.Cl | 4.7% | –
35 | 3.8 nM | 1900 nM | Cc1nc2c(OCc3c(Cl)ccc(N(C)C(=O)CNC(=O)Nc4cccc(Cl)c4)c3Cl)cccn2c1Br.Cl | 14.5% | –
36 | – | 4100 nM | CC(=O)NCC(=O)N(C)c1ccc(Cl)c(COc2cccn3c(Br)c(C)nc23)c1Cl.Cl | – | Inhibition [5]: 94.2%; inhibition in vivo at 1 mg/kg [3]: 62.3%
37 | 1.4 nM | 150 nM | Cc1nc2c(OCc3c(Cl)ccc(N(C)C(=O)CNC(=O)Nc4ccccc4)c3Cl)cccn2c1Br | – | –
38 | 0.09 nM | – | NC(N)=NCCC[C@@H](N)C(=O)N[C@@H](CCCN=C(N)N)C(=O)N1CCC[C@H]1C(=O)N1C[C@H](O)C[C@H]1C(=O)NCC(=O)N[C@@H](Cc1cccs1)C(=O)N[C@@H](CO)C(=O)N1Cc2ccccc2C[C@@H]1C(=O)N1[C@H](C(=O)N[C@@H](CCCN=C(N)N)C(=O)O)C[C@@H]2CCCC[C@@H]21 [ICATIBANT] | – | –

Source: ChEMBL document CHEMBL1131588, “A novel class of orally active non-peptide bradykinin B2 receptor antagonists. 2. Overcoming the species difference between guinea pig and man” (J Med Chem, 1998)
